# Calls of active or inactive are those of the source. No cut-off for these calls is given here. *1 amine or outer side, *2 acyl side, *3 side chain or, on linkers, in order; H or OH if unused. Where a SMILES comes first, the peptide text is derived from it. [ ]: non-standard residue; d: D form. X1 = CC[C@@H](C)[C@@H](O[*:1])C(=O)[*:2]; NMeVal(β-OH) = CN[C@H](C(=O)O)C(C)(C)O; NMeF = CN[C@@H](Cc1ccccc1)C(=O)O; aIle = CC[C@@H](C)[C@H](N)C(=O)O; NMeV = CN[C@H](C(=O)O)C(C)C
# Experiments:
# Pichia kudriavzevii [1] = test: Increase in ERG11 mRNA expression in Candida krusei B2401 after 60 mins by hot-phenol extraction based Northern blotting; type: functional, organism-based
# Pichia kudriavzevii [2] = test: Increase in ABC1 mRNA expression in Candida krusei B2402 after 60 mins by hot-phenol extraction based Northern blotting; type: functional, organism-based
# Pichia kudriavzevii [3] = test: Antimicrobial activity against Candida krusei B2399 after 48 hrs by liquid microdilution assay; type: functional; conditions: B2399, 48 h
# Method in brief: (§1)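 Liquid broth microdilution susceptibility assay in CSM medium at pH 7.0, which was also the medium used for the expression studies. Fungal strains were maintained in YPD. The S. cerevisiae test strains carry C. krusei ABC1 or fungal ERG11 alleles integrated at the chromosomal PDR5 locus.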
# Pichia kudriavzevii [4] = test: Antimicrobial activity against Candida krusei IFO0011 after 48 hrs by liquid microdilution assay; type: functional; conditions: IFO0011, 48 h; method in brief: as §1
# Pichia kudriavzevii [5] = test: Antimicrobial activity against Candida krusei NZCDC 89.021 after 48 hrs by liquid microdilution assay; type: functional; conditions: NZCDC 89.021, 48 h; method in brief: as §1
# Pichia kudriavzevii [6] = test: Antimicrobial activity against Candida krusei NZCDC 89.102 after 48 hrs by liquid microdilution assay; type: functional; conditions: NZCDC 89.102, 48 h; method in brief: as §1
# Pichia kudriavzevii [7] = test: Antimicrobial activity against Candida krusei NZCDC 89.221 after 48 hrs by liquid microdilution assay; type: functional; conditions: NZCDC 89.221, 48 h; method in brief: as §1
# Pichia kudriavzevii [8] = test: Antimicrobial activity against Candida krusei NZCDC 90.147 after 48 hrs by liquid microdilution assay; type: functional; conditions: NZCDC 90.147, 48 h; method in brief: as §1
# Pichia kudriavzevii [9] = test: Antimicrobial activity against Candida krusei B2399 after 48 hrs by CLSI method; type: functional; conditions: B2399, 48 h
# Method in brief: (§2)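 Azole MICs were determined by the CLSI M27-A2 broth microdilution reference method. They were interpreted against the CLSI breakpoints. Strains were maintained in YPD medium (1% yeast extract, 2% peptone, 2% glucose).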
# Pichia kudriavzevii [10] = test: Antimicrobial activity against Candida krusei IFO0011 after 48 hrs by CLSI method; type: functional; conditions: IFO0011, 48 h; method in brief: as §2
# Pichia kudriavzevii [11] = test: Antimicrobial activity against Candida krusei NZCDC 89.021 after 48 hrs by CLSI method; type: functional; conditions: NZCDC 89.021, 48 h; method in brief: as §2
# Pichia kudriavzevii [12] = test: Antimicrobial activity against Candida krusei NZCDC 89.102 after 48 hrs by CLSI method; type: functional; method in brief: as §2
# Pichia kudriavzevii [13] = test: Antimicrobial activity against Candida krusei NZCDC 89.221 after 48 hrs by CLSI method; type: functional; method in brief: as §2
# Pichia kudriavzevii [14] = test: Antimicrobial activity against Candida krusei NZCDC 90.147 after 48 hrs by CLSI method; type: functional; method in brief: as §2
# Saccharomyces cerevisiae [15] = test: Antimicrobial activity against Saccharomyces cerevisiae isolate ADdelta overexpressing Abc1p after 48 hrs by liquid microdilution assay; type: functional; method in brief: as §1
# Saccharomyces cerevisiae [16] = test: Antimicrobial activity against Saccharomyces cerevisiae isolate ADdelta overexpressing Saccharomyces cerevisiae ERG11 after 48 hrs by liquid microdilution assay; type: functional; method in brief: as §1
# Saccharomyces cerevisiae [17] = test: Antimicrobial activity against Saccharomyces cerevisiae isolate ADdelta overexpressing Candida albicans ERG11A after 48 hrs by liquid microdilution assay; type: functional; method in brief: as §1
# Saccharomyces cerevisiae [18] = test: Antimicrobial activity against Saccharomyces cerevisiae isolate AD overexpressing Candida krusei ERG11C after 48 hrs by liquid microdilution assay; type: functional; method in brief: as §1
# Saccharomyces cerevisiae [19] = test: Antimicrobial activity against Saccharomyces cerevisiae isolate ADdelta overexpressing Candida krusei ERG11g after 48 hrs by liquid microdilution assay; type: functional; method in brief: as §1
# Saccharomyces cerevisiae [20] = test: Fold resistant, ratio of MIC for Saccharomyces cerevisiae isolate ADdelta overexpressing Saccharomyces cerevisiae ERG11 to MIC for Saccharomyces cerevisiae isolate ADdelta overexpressing Abc1p; type: functional
# Method in brief: (§3)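 Fold resistance is the ratio of azole MICs between S. cerevisiae overexpressing strains. The MICs were measured by liquid broth microdilution in CSM medium at pH 7.0. The ERG11 or ABC1 constructs are integrated at the PDR5 locus.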
# Saccharomyces cerevisiae [21] = test: Fold resistant, ratio of MIC for Saccharomyces cerevisiae isolate ADdelta overexpressing Candida albicans ERG11A to MIC for Saccharomyces cerevisiae isolate ADdelta overexpressing Abc1p; type: functional; method in brief: as §3
# Saccharomyces cerevisiae [22] = test: Fold resistant, ratio of MIC for Saccharomyces cerevisiae isolate ADdelta overexpressing Candida krusei ERG11C to MIC for Saccharomyces cerevisiae isolate ADdelta overexpressing Abc1p; type: functional; method in brief: as §3
# Saccharomyces cerevisiae [23] = test: Fold resistant, ratio of MIC for Saccharomyces cerevisiae isolate ADdelta overexpressing Candida krusei ERG11g to MIC for Saccharomyces cerevisiae isolate ADdelta overexpressing Abc1p; type: functional; method in brief: as §3
# [24] = biological target: ATP binding cassette transporter Abc1p (Issatchenkia orientalis) (UniProt Q09GQ4); test: Inhibition of Candida krusei ABC1 expressed in Saccharomyces cerevisiae isolate ADdelta at 23 nM; conditions: Pichia kudriavzevii
# Pichia kudriavzevii [25] = test: Increase in ERG11 mRNA expression in Candida krusei B2399 at MIC concentration after 1 hr by hot-phenol extraction based Northern blotting; type: functional, organism-based
# Method in brief: (§4)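 Northern blot. Logarithmically grown C. krusei B2399 was exposed to azoles for 60 min (FLC 1x MIC; VRC, MCZ, ITC 2x MIC) or to FLC at 1x MIC over a time course. About 100 OD units of cells were harvested. Total RNA was extracted with hot phenol, and 10 µg was run on 1.2% denaturing agarose. Blots were probed with radiolabelled ABC1 or ERG11, with ACT1 as internal control.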
# Pichia kudriavzevii [26] = test: Increase in ERG11 mRNA expression in Candida krusei B2399 at > 200 ug/ml after up to 320 mins by hot-phenol extraction based Northern blotting; type: functional, organism-based; method in brief: as §4
# Pichia kudriavzevii [27] = test: Increase in ABC1 mRNA expression in Candida krusei B2399 at MIC concentration after 320 mins by hot-phenol extraction based Northern blotting; type: functional, organism-based; method in brief: as §4
# Pichia kudriavzevii [28] = test: Increase in ERG11 mRNA expression in Candida krusei B2400 at MIC concentration after 80 mins by hot-phenol extraction based Northern blotting; type: functional, organism-based
# [29] = biological target: ATP binding cassette transporter Abc1p (Issatchenkia orientalis) (UniProt Q09GQ4); test: Inhibition of Candida krusei B2399 Abc1p assessed as fractional inhibitory concentration index at 2.5 ug/ml after 48 hrs by checkerboard susceptibility assay; conditions: Pichia kudriavzevii
# Method in brief: (§5)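 Checkerboard susceptibility assay combining the Abc1p inhibitor with FLC or ITC. MICs were determined at various inhibitor concentrations. The fractional inhibitory concentration index was calculated for each combination.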
# [30] = biological target: ATP binding cassette transporter Abc1p (Issatchenkia orientalis) (UniProt Q09GQ4); test: Inhibition of Candida krusei […] expressed in Saccharomyces cerevisiae isolate ADdelta assessed as fractional inhibitory concentration index at 2.5 ug/ml after 48 hrs by checkerboard susceptibility assay; conditions: Pichia kudriavzevii; method in brief: as §5
# [31] = biological target: ATP binding cassette transporter Abc1p (Issatchenkia orientalis) (UniProt Q09GQ4); test: Inhibition of Candida krusei Abc1p expressed in Saccharomyces cerevisiae isolate AD assessed as reduction of itraconazole MIC at 5 ug after 48 hrs by agarose diffusion assay; conditions: Pichia kudriavzevii
# [32] = biological target: ATP binding cassette transporter Abc1p (Issatchenkia orientalis) (UniProt Q09GQ4); test: Inhibition of Candida krusei B2399 Abc1p assessed as reduction of itraconazole MIC at 5 ug after 48 hrs by agarose diffusion assay; conditions: Pichia kudriavzevii
# [33] = biological target: ATP binding cassette transporter Abc1p (Issatchenkia orientalis) (UniProt Q09GQ4); test: Inhibition of Candida krusei IF011 Abc1p assessed as reduction of itraconazole MIC at 5 ug after 48 hrs by agarose diffusion assay; conditions: Pichia kudriavzevii
# [34] = biological target: ATP binding cassette transporter Abc1p (Issatchenkia orientalis) (UniProt Q09GQ4); test: Inhibition of Candida krusei ABC1 expressed in Saccharomyces cerevisiae isolate ADdelta at 7 nM; conditions: Pichia kudriavzevii
# [35] = biological target: ATP binding cassette transporter Abc1p (Issatchenkia orientalis) (UniProt Q09GQ4); test: Inhibition of Candida krusei ABC1 expressed in Saccharomyces cerevisiae isolate ADdelta at 2.5 uM; conditions: Pichia kudriavzevii
# Method in brief: (§6)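 Agarose disk-diffusion test of S. cerevisiae AD overexpressing C. krusei Abc1p, with the parent AD strain as comparison. Cells were pregrown from YPD overnight into CSM to mid-log at 30°C. They were seeded at OD600 0.008 in CSM with 0.6% agarose, overlaid on CSM agar (pH 7.0). Paper disks carrying set nmol amounts of xenobiotic were applied, and plates were incubated at 30°C for 48 h before reading growth inhibition zones.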
# [36] = biological target: ATP binding cassette transporter Abc1p (Issatchenkia orientalis) (UniProt Q09GQ4); test: Inhibition of Candida krusei ABC1 expressed in Saccharomyces cerevisiae isolate ADdelta at 131 nM; conditions: Pichia kudriavzevii; method in brief: as §6
compound,measurement,setting,value
CC(C)[C@@H](C)/C=C/[C@@H](C)[C@H]1CC[C@H]2C3=CC=C4C[C@@H](O)CC[C@]4(C)[C@H]3CC[C@]12C,Activity,Pichia kudriavzevii [1],inactive
same,Activity,Pichia kudriavzevii [2],inactive
OC(Cn1cncn1)(Cn1cncn1)c1ccc(F)cc1F [FLUCONAZOLE],MIC,Pichia kudriavzevii [3],256 µg/mL
same,MIC,Pichia kudriavzevii [4],256 µg/mL
same,MIC,Pichia kudriavzevii [5],256 µg/mL
same,MIC,Pichia kudriavzevii [6],256 µg/mL
same,MIC,Pichia kudriavzevii [7],256 µg/mL
same,MIC,Pichia kudriavzevii [8],256 µg/mL
same,MIC,Pichia kudriavzevii [9],32 µg/mL
same,MIC,Pichia kudriavzevii [10],128 µg/mL
same,MIC,Pichia kudriavzevii [11],32 µg/mL
same,MIC,Pichia kudriavzevii [12],32 µg/mL
same,MIC,Pichia kudriavzevii [13],32 µg/mL
same,MIC,Pichia kudriavzevii [14],128 µg/mL
same,MIC,Saccharomyces cerevisiae [15],0.5 µg/mL
same,MIC,Saccharomyces cerevisiae [16],2 µg/mL
same,MIC,Saccharomyces cerevisiae [17],2 µg/mL
same,MIC,Saccharomyces cerevisiae [18],4 µg/mL
same,MIC,Saccharomyces cerevisiae [19],64 µg/mL
same,ratio,Saccharomyces cerevisiae [20],4
same,ratio,Saccharomyces cerevisiae [21],4
same,ratio,Saccharomyces cerevisiae [22],8
same,ratio,Saccharomyces cerevisiae [23],128
same,Activity,[24],inactive
same,Activity,Pichia kudriavzevii [25],Active
same,Activity,Pichia kudriavzevii [26],inactive
same,Activity,Pichia kudriavzevii [27],Active
same,Activity,Pichia kudriavzevii [28],Active
same,fractional inhibitory concentration index (FICI),[29],0.35
same,fractional inhibitory concentration index (FICI),[30],0.112
C=CC[C@@H]1/C=C(\C)C[C@H](C)C[C@H](OC)[C@H]2O[C@@](O)(C(=O)C(=O)N3CCCC[C@H]3C(=O)O[C@H](/C(C)=C/[C@@H]3CC[C@@H](O)[C@H](OC)C3)[C@H](C)[C@@H](O)CC1=O)[C@H](C)C[C@@H]2OC,Activity,[31],Active
same,Activity,[32],Active
same,Activity,[33],Active
CC[C@@H](C)[C@@H]1NC(=O)[C@@H]2CCCN2C(=O)[C@H](Cc2ccccc2)N(C)C(=O)[C@H](Cc2ccccc2)NC(=O)[C@H](C(C)C)N(C)C(=O)[C@@H]([C@H](C)CC)OC(=O)[C@H](C(C)(C)O)N(C)C(=O)[C@H](CC(C)C)NC(=O)[C@H](C(C)C)N(C)C1=O (cyclo(F[NMeF]P[aIle][NMeV]L[NMeVal(β-OH)][X1][NMeV])),Activity,[34],inactive
C[C@H]1c2cccc(O)c2C(=O)C2=C(O)[C@]3(O)C(=O)C(C(N)=O)=C(O)[C@@H](N(C)C)[C@@H]3[C@@H](O)[C@@H]21,Activity,[35],inactive
COC(=O)c1ccccc1-c1c2ccc(=N)cc-2oc2cc(N)ccc12,Activity,[36],Active
